The subject of data set [1] is Mus musculus. Briefly: Compound was evaluated for anticonvulsant activity by maximal electroshock assay(MES) in mice after ip administration; 23-38. The class given is functional. In outline: (§1)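 Male Hilltop ICR-derived mice (19-30 g), groups of 8-10, dosed ip with compound or aqueous vehicle. After 15 min pretreatment, a transcorneal 60-Hz, 50 mA shock was given for 0.2 s. Just before the shock, each mouse was tested on a horizontal wire (10 s). Quantal data were analysed by Litchfield-Wilcoxon to give ED50 with 95% confidence limits.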

In data set [2] the test system is Mus musculus. Briefly: Protective index is defined as ND50 (i.p.) divided by MES ED50(i.p.). The format is functional. In short, it runs like this:
(§2)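 Ratio of ND50 from the wire traction test to MES ED50, both measured by the same route (ip or oral) in the same animals. Quantal dose-response data for each were evaluated by Litchfield-Wilcoxon.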

The test system of data set [3] is Mus musculus. Briefly: Dose of compound causing a neurological deficit in 50% of mice after ip administration; 70-93. The class given is functional. In short, it runs like this: (§3)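 Traction test in male Hilltop ICR-derived mice (19-30 g, groups of 8-10) just before electroshock, 15 min after ip or 30 min after oral dosing. Mice placed on a 16-gauge, 65-cm copper wire 40 cm above the table; deficit scored as failure to stay on for 10 s. ND50 with 95% limits by Litchfield-Wilcoxon.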

Data set [4] deals with Mus musculus. Kind of data set: Compound was evaluated for anticonvulsant activity by maximal electroshock assay(MES) in mice after po administration; 16-32. The class given is functional. In outline: (§4)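 Male Hilltop ICR-derived mice (19-30 g), groups of 8-10, given compound or aqueous vehicle orally. The transcorneal 60-Hz shock (50 mA, 0.2 s) followed a 30 min pretreatment and a wire-hang neurological check (10 s). ED50 and 95% confidence limits were obtained from quantal data by the Litchfield-Wilcoxon method.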
A general note: In the maximal electroshock model the usual endpoint is tonic extension of the hind limbs.

Data set [5] concerns Mus musculus. Briefly: Dose causing a neurological deficit in 50% of mice following p.o. administration. The format is functional. In outline: as §3
In data set [6] the test system is Rattus norvegicus. Kind of data set: Compound was evaluated for anticonvulsant activity by maximal electroshock assay(MES) in rat after po administration; 11-42. The format is functional. In outline: (§5)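 Male Simonsen Sprague-Dawley-derived rats, 80-110 g, groups of 8-10, dosed with compound or aqueous vehicle; pretreatment 15 min after ip or 30 min after oral dosing. Transcorneal electroshock, 150 mA, 60 Hz, 0.2 s, given after the wire test. ED50 with 95% confidence limits from quantal data by Litchfield-Wilcoxon.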

For data set [7], the system named is Rattus norvegicus. Briefly: Compound was evaluated for anticonvulsant activity by maximal electroshock assay(MES) in rat after ip administration; 5.3-12. The class given is functional. In outline: as §5
The test system of data set [8] is Rattus norvegicus. Kind of data set: Dose of compound causing a neurological deficit in 50% of rat after ip administration; 26-92. The class given is functional. In short, it runs like this:
(§6)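 Rats (Simonsen Sprague-Dawley-derived, 80-110 g, groups of 8-10) placed on a suspended 16-gauge, 65-cm copper wire just before electroshock. Deficit scored as inability to remain for 8 s. Pretreatment was 15 min ip or 30 min oral. Quantal data analysed by Litchfield-Wilcoxon to give ND50 with 95% limits.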

In data set [9] the test system is Mus musculus. Briefly: Protective index defined as ND50 (p.o.) divided by MES ED50(op). The class given is functional. In short, it runs like this: as §2
For data set [10], the system named is Mus musculus. Briefly: Dose of compound causing a neurological deficit in 50% of mice after ip administration; 13-115. The class given is functional. In outline: as §3
For data set [11], the system named is Rattus norvegicus. Kind of data set: Dose of compound causing a neurological deficit in 50% of rat after po administration. The format is functional. In short, it runs like this: as §6
In data set [12] the test system is Mus musculus. Kind of data set: Dose of compound causing a neurological deficit in 50% of mice after ip administration; 71-93. The class given is functional. In short, it runs like this:
as §3

For data set [13], the system named is Mus musculus. Kind of data set: Compound was evaluated for anticonvulsant activity by maximal electroshock assay(MES) in mice after ip administration; 38-55. The format is functional. In short, it runs like this:
as §1

In data set [14] the test system is Mus musculus. Briefly: Compound was evaluated for anticonvulsant activity by maximal electroshock assay(MES) in mice after po administration; 68-149. The class given is functional. In short, it runs like this:
as §4

Data set [15] concerns Mus musculus. Kind of data set: Dose of compound causing a neurological deficit in 50% of mice after ip administration. The format is functional. In short, it runs like this:
as §3

Data set [16] has as its system Mus musculus. Briefly: Anticonvulsant activity in mouse maximal electroshock assay following i.p. administration. The class given is functional. As to conditions: ip. In outline:
as §1

Data set [17] deals with Mus musculus. Briefly: Compound was evaluated for anticonvulsant activity by maximal electroshock assay(MES) in mice after ip administration; 9-26. The class given is functional. In outline: as §1
Data set [18] deals with Mus musculus. Briefly: Dose of compound causing a neurological deficit in 50% of mice after ip administration; 17-61. The class given is functional. In outline:
as §3

In data set [19] the test system is Mus musculus. Kind of data set: Dose of compound causing a neurological deficit in 50% of mice after ip administration; 71-111. The class given is functional. In short, it runs like this: as §3
The test system of data set [20] is Mus musculus. Briefly: Compound was evaluated for anticonvulsant activity by maximal electroshock assay(MES) in mice after ip administration; 18-28. The class given is functional. In outline:
as §1

Data set [21] deals with Mus musculus. Kind of data set: Dose causing a neurological deficit in 50% of mice after ip administration. The class given is functional. In short, it runs like this: as §3
In data set [22] the test system is Mus musculus. Kind of data set: Compound was evaluated for anticonvulsant activity by maximal electroshock assay(MES) in mice after ip administration; 62-102. The format is functional. In outline:
as §1

Data set [23] deals with Mus musculus. Briefly: Compound was evaluated for anticonvulsant activity by maximal electroshock assay(MES) in mice after ip administration; 20-42. The class given is functional. In short, it runs like this:
as §1

In data set [24] the test system is Mus musculus. Briefly: Compound was evaluated for anticonvulsant activity by maximal electroshock assay(MES) in mice after po administration. The format is functional. In short, it runs like this:
as §4

A short description of data set [25]: (§7) Lethal dose was measured in mice after ip administration. As to conditions: mouse, in vivo. The format is toxicity, organism-based. In short, it runs like this: (§8)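 Male Simonsen ICR-derived mice (16-24 g), groups of three, given compound ip in increasing doses within a behavioral screen. Deaths counted on day 5, and LD50 estimated from 5-day survival. Quantal data analysed by the Litchfield-Wilcoxon method.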

Data set [26] relates to Rattus norvegicus. Kind of data set: Compound was evaluated for anticonvulsant activity by maximal electroshock assay(MES) in rat after po administration. The format is functional. In short, it runs like this:
as §5

The test system of data set [27] is Rattus norvegicus. Briefly: Compound was evaluated for anticonvulsant activity by maximal electroshock assay(MES) in rat after ip administration; 2.9-19. The format is functional.
Data set [28] concerns Rattus norvegicus. Briefly: Dose of compound causing a neurological deficit in 50% of rat after ip administration. The class given is functional. In outline:
as §6

In data set [29] the test system is Mus musculus. Briefly: Compound was evaluated for anticonvulsant activity by maximal electroshock assay(MES) in mice after ip administration; 8-19. The class given is functional. In outline:
as §1

Data set [30] deals with Mus musculus. Kind of data set: Compound was evaluated for anticonvulsant activity by maximal electroshock assay(MES) in mice after po administration; 60-147. The class given is functional. In outline:
as §4

The subject of data set [31] is Mus musculus. Described as §7. The class given is functional. In outline:
as §8

Several values for one entry are separate records, joined by “and”; a condition that tells them apart may be missing. Equal values may be shown once.

What is called ED50 is the dose that gives a 50% effect, or the effect in half of the subjects. High values mean weaker potency, low ones greater potency. For the compound `CC(C)c1ccc(C(=O)Cn2ccnc2)c2ccccc12.Cl`, the ED50 in the data set with Mus musculus [1] was 28 mg/kg. Further, the PI with Mus musculus [2] was determined as 2.9. Further, the ND50 with Mus musculus [3] was found to be 81 mg/kg.

For the compound `Cl.c1ccc2c(C3(Cn4ccnc4)OCCO3)cccc2c1`, the ED50 was 23 mg/kg in the data set with Mus musculus [4], 22 mg/kg in the data set with Rattus norvegicus [6] and 7.8 mg/kg in the data set on Rattus norvegicus [7]. Moreover, the ND50 in the data set on Mus musculus [5] is more than 100 mg/kg; with Rattus norvegicus [8] it was 44 mg/kg; with Mus musculus [10], 28 mg/kg; with Rattus norvegicus [11], approximately 200 mg/kg. The PI in the data set on Mus musculus [9] is >4.3 and ~9.

On to `Cl.Clc1ccc(OC(Cn2ccnc2)c2ccc3ccccc3c2)cc1` (stereo not given), for which the PI in the data set with Mus musculus [2] was found to be 1.8. Further, the ND50 in the data set with Mus musculus [12] was determined as 82 mg/kg. Further, the 50% effect level with Mus musculus [13] (ED50) was put at a dose of 46 mg/kg.

`CCc1ccc2cc(C3(Cn4ccnc4)OCCO3)ccc2c1.Cl`: the values for the PI with Mus musculus [2] and in the data set on Mus musculus [9] were more than 4 and more than 2, respectively. Moreover, the ED50 in the data set with Mus musculus [14] came to 100 mg/kg; with Mus musculus [16], 25 mg/kg. Moreover, the ND50 with Mus musculus [5] is more than 200 mg/kg; with Mus musculus [15], more than 100 mg/kg.

In turn, `O=S(=O)(O)O.c1ccc(OC(Cn2ccnc2)c2ccc3ccccc3c2)cc1` (stereo not given) displayed a PI in the data set with Mus musculus [2] of 2.1. In addition, it took a dose of 15 mg/kg to reach the 50% effect level in the data set on Mus musculus [17] (ED50). Besides, in the data set with Mus musculus [18], the ND50 is 32 mg/kg.

Compound `CCC(=O)OC(Cn1ccnc1)c1ccc2ccccc2c1.Cl` (stereo not given) showed a PI in the data set with Mus musculus [2] of 3.6. In the data set with Mus musculus [19], this compound showed an ND50 of 83 mg/kg. The same compound displayed a median effective dose (ED50) in the data set with Mus musculus [20] of 23 mg/kg.

On to `COc1cc2cccc(C(=O)Cn3ccnc3)c2cc1OC.Cl`, for which the PI in the data set on Mus musculus [2] was more than 1.3. In the data set on Mus musculus [21], this compound came in with an ND50 of more than 100 mg/kg. In the data set on Mus musculus [22], this compound displayed an ED50 of 79 mg/kg.

Broadly, the LD50 is the dose at which mortality reaches 50%. Low readings indicate greater toxicity, high ones lower toxicity. In the case of `COc1ccc2cc(C(=O)Cn3ccnc3)ccc2c1.Cl`, the PI in the data set with Mus musculus [2] is recorded as more than 3.3. The ED50 is 31 mg/kg in the data set with Mus musculus [23] and more than 100 mg/kg in the data set with Mus musculus [24]. The ND50 with Mus musculus [21] and in the data set on Mus musculus [5] was more than 100 mg/kg throughout. In addition, the LD50 in data set [25] is more than 100 mg/kg.

With `Br.CCc1ccc2cc(C(=O)Cn3ccnc3)ccc2c1`, the PI is more than 8.1 in the data set on Mus musculus [2] and more than 1.2 in the data set on Mus musculus [9]. For the same compound, the ED50 is more than 30 mg/kg in the data set on Rattus norvegicus [26], 5.5 mg/kg in the data set with Rattus norvegicus [27], 12 mg/kg in the data set with Mus musculus [29] and 84 mg/kg with Mus musculus [30]. Also, the ND50 in the data set on Rattus norvegicus [28], with Mus musculus [21] and in the data set on Mus musculus [5] was more than 100 mg/kg throughout. In the data set with Mus musculus [31], this compound had an LD50 of more than 100 mg/kg.

The values above are taken from ChEMBL document CHEMBL1121883, “1-(Naphthylalkyl)-1H-imidazole derivatives, a new class of anticonvulsant agents” (J Med Chem, 1981).
